Source: PubChem BioAssay
Sampled rows, rich in hits. Any-hit rate of the full collection: about 2.6%.
SENP8 block-1 – blocks the human protease SENP8; inhibition, % at 10 µM; AID 2540; hit rate 1.2% among 330,000; purified SENP8, Z-RLRGG-aminoluciferin cleavage, luminescence; in the data active means inhibition above about 50%
SENP8 block-2 – inhibitors of human SENP8 protease; recombinant SENP8, Nedd8 substrate fluorescence; Q96LD8; hit rate 0.64% among 360,000; inhibition, % at 20 µM; in the data active means inhibition mostly above about 40%, no sharp cut-off; inactive means mostly below about 27%
SENP7 block – SENP7 protease inhibition | hit rate 1.5% among 330,000 | recombinant SENP7, Z-RLRGG-aminoluciferin luminescence, 40 min | AID 434973 | inhibition, % at 5 µM;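 active means inhibition above about 50% at the single test dose, limit read from the data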;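 further: plate controls were DMSO with enzyme for no effect and no enzyme buffer wells for full effect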
Target sequence (Q9BQF6 706-1050 limits assumed): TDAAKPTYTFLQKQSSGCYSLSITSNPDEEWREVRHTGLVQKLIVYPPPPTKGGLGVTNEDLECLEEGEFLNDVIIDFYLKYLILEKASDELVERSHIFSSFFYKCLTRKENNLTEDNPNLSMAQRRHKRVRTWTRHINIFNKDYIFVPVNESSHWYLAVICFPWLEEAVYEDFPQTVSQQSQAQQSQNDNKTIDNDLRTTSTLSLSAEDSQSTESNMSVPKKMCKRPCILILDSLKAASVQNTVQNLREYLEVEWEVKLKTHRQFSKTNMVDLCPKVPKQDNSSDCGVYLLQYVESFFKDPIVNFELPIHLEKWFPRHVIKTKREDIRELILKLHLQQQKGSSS
SENP6 block – inhibitors of human SENP6 protease; Q9GZR1; Recombinant SENP6 catalytic domain, aminoluciferin luminescence; inhibition, % at 10 µM; hit rate 1.8% among 330,000;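 active means inhibition above about 50% at the single tested dose, limit read from the data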;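 further: plate controls were DMSO wells with enzyme for no effect and DMSO wells lacking enzyme for full effect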
SENP1 FRET inh – inhibitors of human SENP1 SUMO protease catalytic domain; inhibition, % at 10 µM; hit rate 0.21% among 360,000; recombinant SENP1 catalytic domain, CyPet-SUMO1-YPet FRET cleavage; Q9P0U3; AID 624204;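 active means inhibition at least 30% at 10 µM, raw YFP signal under a set limit, fluorescence ratio 0.5 to 1.5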;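 further: 0% = enzyme with DMSO and 100% = no enzyme wells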
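Material – human SENP1 catalytic domain · Input – SENP1 enzyme, 20 pM final · Compound dosing – single concentration of 10 µM compound, 0.5% DMSO final · Timing – enzyme reaction for 50 min at room temperature, dark · Measured by – FRET fluorescence in CFP and YFP emission channels · Control set – no-enzyme wells low, DMSO-plus-enzyme wells high control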
Platelet DG rel – platelet dense granule release activity | hit rate 0.22% among 300,000 | inhibition, %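 (compounds screened at 7.5 µM in platelet-rich plasma)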 | human platelet-rich plasma, SFLLRN dense granule ATP release, luminescence | AID 1663;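 active means mean replicate score, as percent of positive control, at or above 50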
* marks the source's active call; other numbers are inactive results; . = no result given.

SMILES	SENP8 block-1	SENP8 block-2	SENP7 block	SENP6 block	SENP1 FRET inh	Platelet DG rel
COc1cccc(N=Nc2c(N)[nH]n3c(=O)c4c(nc23)CCCC4)c1	-3.0	49.9*	10.0	2.9	3.7	0.6
O=C(O)c1ccc(/C=C2/SC(=S)N(Cc3ccccc3)C2=O)cc1	.	17.1	.	.	1.7	13.0
CCC(C)[C@H]1CNC(=O)C(=O)N1CCc1cccc(F)c1 (stereo partly drawn)	.	-1.3	.	.	1.2	.
Cc1cc(C)n2[nH]c(=O)c(N=Nc3cccc(Cl)c3)c2n1	3.9	47.9*	1.0	-10.2	1.1	4.7
CCN1/C(=C/c2ccc3ccccc3[n+]2CC)C=Cc2ccccc21	11.5	42.3*	7.7	-1.6	63.1*	17.9
O=C(O)c1ccc(NC2=C(N3CCOCC3)C(=O)c3ccccc3C2=O)cc1	11.7	53.4*	3.3	42.7	-60.0	18.7
Cc1cccc(NC(=S)N2CCN(S(C)(=O)=O)CC2)c1	-2.2	7.5	-3.2	-1.2	7.5	-1.3
CC(C)N(N=Nc1ccc([N+](=O)[O-])cc1)C(C)C	1.0	20.1	-4.2	10.7	-2.4	4.4
CCOC(=O)C1(C)/C(=N/Nc2cccc(Cl)c2)C(=O)C(=O)N1c1ccccc1 (stereo not drawn)	8.8	43.1*	3.5	-1.5	4.3	2.4
Cn1ccc2c(-c3ccc(C(F)(F)F)cc3)cc3c(c21)C1CCC3C1 (stereo not drawn)	.	-361.0	.	.	-16.5	.
Cc1ccc(/C=C2\SC(=S)N(C3CCS(=O)(=O)C3)C2=O)o1 (stereo not drawn)	-6.0	55.6*	11.3	23.1	-59.9	6.6
COc1ccc(S(=O)(=O)N(C)CC(=O)Nc2ccc3c(c2)OCO3)cc1OC	2.4	9.1	6.6	-5.4	0.3	70.7*
CCOc1cc2c(C#N)c(N3CCCC3)nc(N)c2c(N)n1	3.1	-269.5	26.4	33.5	-13.7	3.5
Cc1ccsc1/C=N\NC(=O)c1n[nH]c2c1CCC2	85.4*	11.0	92.8*	92.4*	3.0	35.9
CCCCCCOC(=O)Nc1ccc(S(=O)(=O)Nc2cccc([N+](=O)[O-])c2)cc1	-6.7	5.0	-7.9	51.6*	1.9	-2.1
Cc1cc(C)n2[nH]c(=O)c(N=Nc3cccc(C(F)(F)F)c3)c2n1	-9.3	52.7*	-4.9	-14.2	2.1	0.4
COc1ccc(N2CCN(C(CNS(=O)(=O)c3cccs3)c3cccnc3)CC2)cc1 (stereo not drawn)	-5.3	41.9*	-4.5	-29.1	-3.2	-1.6
C(=Nc1cccc2c(N=Cc3ccco3)cccc12)c1ccco1	71.6*	-395.5	29.7	85.8*	-47.3	-2.3
CS(=O)(=O)N1CCCC(C(=O)Nc2c(F)cccc2F)C1 (stereo not drawn)	-1.1	6.0	-7.0	-10.3	-0.4	-5.2
O=C1c2ccccc2C(=O)N1CC1c2ccccc2CCN1C(=O)CN1CCOCC1 (stereo not drawn)	2.3	8.2	1.3	22.3	0.9	-5.1
CCN(C(=S)Nc1cc(S(=O)(=O)N2CCOCC2)ccc1Cl)c1cccc2ccccc12	57.9*	-387.8	39.2	77.2*	-13.2	3.4
Cc1ccc(C(=O)/C=C\C(=O)c2ccc(C)cc2)cc1	.	22.9	.	.	-0.4	21.8
O=C(O)c1ccc(N/N=C/c2cccc3cccnc23)cc1	30.1	-86.2	31.2	54.2*	-37.8	4.1
CC1CCCCC1NC(=O)C1CCC(CNS(=O)(=O)c2ccc3c(c2)C(C)(C)C(=O)N3C)CC1 (stereo not drawn)	.	1.0	.	.	-1.0	.
O=C1c2ccccc2C(=O)c2[nH]c(=O)[nH]c21	34.6	54.8*	35.8	65.4*	-1.0	-0.5
SMILES	SENP8 block-1	SENP8 block-2	SENP7 block	SENP6 block	SENP1 FRET inh	Platelet DG rel
O=C(COc1ccc(C(=S)N2CCCC2)cc1)Nc1ccc(F)cc1	0.5	3.0	0.6	-4.6	1.9	1.7
CC(C)(C)OC(=O)NCCC(=O)N/N=C/c1cccc2cccnc12	-3.4	22.0	7.9	-12.6	0.9	0.3
CCC(C)NC(=O)c1cn(CC)c2ccc(S(=O)(=O)N3CCCCCC3)cc2c1=O (stereo not drawn)	-11.8	23.8	-7.4	-6.6	2.0	-12.1
CCOC(=O)c1cc2cc(OC)ccc2nc1C	0.2	-285.7	0.6	3.0	1.1	66.3*
COc1ccc(C)cc1Nc1n[n+](-c2ccccc2)c(-c2cc([N+](=O)[O-])cc(OC)c2O)s1	-11.4	11.7	-4.2	-0.1	43.3*	5.8
N#C/C(=C\c1ccccn1)c1nc2ccccc2s1	-4.2	-329.1	-8.4	27.1	-25.9	1.6
COc1ccc(S(=O)(=O)NNS(=O)(=O)c2ccc(OC)c(OC)c2)cc1OC	.	14.5	.	.	-0.3	.
